TRPN1 ag: zebrafish TRPN1 channel agonists, primary screen, cell-based, HEK293, calcium fluorescence; transient receptor potential cation channel N1 (TRPN1/NompC), Danio rerio; HEK293 zebrafish TRPN1-YFP, Fluo-8 calcium fluorescence; 100% = response to 87 µM carbachol; activation, % at 3 µM; 220,000 compounds, 0.18% hits; AID 1424, 2008;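 active = activation above its plate's cutoff, the mean activation of test wells on that plate plus 3 SD, cut at about 19% in these data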
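Assay system: Zebrafish TRPN1-YFP in HEK293 cells | Incubation: Dye loading 1 h at 37 °C, then 30 min room temperature | Measured by: Kinetic Fluo-8 fluorescence, ex 470-495, em 515-575 nm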
V1R ag counter: agonists of human V1a receptor, primary screen, counter-screen for OXTR agonist project, fluorescence, CHO-V1R cells; Vasopressin V1a receptor (Homo sapiens), P37288; Fluo-8 calcium fluorescence, agonist mode; 0% DMSO, 100% 3 nM vasopressin; activation, % at 3 µM; 320,000 compounds, 0.25% hits; AID 2797, 2010;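 active = activation above the mean activation of all tested compounds plus 3 SD, per screening run, cut at about 20% in these data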;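 also: signal is peak over basal fluorescence ratio across a 100 second FLIPR read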
OXTR ag: human OXTR agonists, primary screen, fluorescence, CHO-OTR cells, Fluo-8 calcium. Oxytocin receptor (Homo sapiens), P30559. Fluo-8 calcium fluorescence; normalized: DMSO 0%, oxytocin 100%. activation, % at 3 µM. 320,000 compounds, 0.32% hits. AID 2435, 2010;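 active = activation above the mean of all tested compounds plus 3 SD, cutoff set per screening run, cut at about 20% in these data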;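 also: peak over basal fluorescence ratio from a 100 s FLIPR kinetic read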
TRPML3 ag: human TRPML3 channel agonists, primary screen, cell-based, HEK293 TRPML3-YFP, Fluo-8 calcium fluorescence, 3 µM; Mucolipin-3 (Homo sapiens), Q8TDD5; 100% = the carbachol control signal; activation, % at 3 µM; 220,000 compounds, 0.29% hits; AID 1448, 2008;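 active = activation above its plate's cutoff, the mean activation of the plate's test wells plus 3 SD, cut at about 12% in these data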
Target sequence (Q8TDD5 whole entry, looked up): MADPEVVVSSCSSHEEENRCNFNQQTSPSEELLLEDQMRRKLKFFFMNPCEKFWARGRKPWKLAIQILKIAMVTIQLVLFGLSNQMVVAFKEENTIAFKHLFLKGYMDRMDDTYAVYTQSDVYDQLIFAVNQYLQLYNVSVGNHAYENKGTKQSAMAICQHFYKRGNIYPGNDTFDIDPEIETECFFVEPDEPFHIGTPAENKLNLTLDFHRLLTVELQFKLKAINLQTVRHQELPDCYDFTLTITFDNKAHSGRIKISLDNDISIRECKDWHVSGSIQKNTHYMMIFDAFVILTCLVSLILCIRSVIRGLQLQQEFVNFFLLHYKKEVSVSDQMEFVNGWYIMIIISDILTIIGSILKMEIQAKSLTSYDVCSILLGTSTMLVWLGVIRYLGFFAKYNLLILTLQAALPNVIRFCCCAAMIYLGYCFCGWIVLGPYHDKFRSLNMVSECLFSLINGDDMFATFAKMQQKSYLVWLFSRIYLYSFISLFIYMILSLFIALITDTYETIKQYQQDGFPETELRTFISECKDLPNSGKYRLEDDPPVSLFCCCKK
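system = HEK293 cells stably carrying human TRPML3-YFP | doses = one concentration, 3 µM nominal, 0.3% DMSO | timing = dye loading 1 h 37 °C then 30 min ambient, 125 s read | detection = Fluo-8 calcium dye fluorescence, ex 470-495, em 515-575 nm | benchmarks = high control carbachol 87 µM, low control DMSO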
OXTR potentiate: human OXTR potentiators, primary screen, fluorescence, CHO-OTR cells, Fluo-8 calcium; Oxytocin receptor (Homo sapiens), P30559; Fluo-8 calcium fluorescence, potentiator mode; 0% = oxytocin EC15, 100% = EC100; activation, % at 3 µM; 320,000 compounds, 0.061% hits; AID 2445, 2010;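 active = activation above that plate's cutoff, the mean activation of tested compounds plus 3 SD, cut at about 6.6% in these data, passing the limit was not always enough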
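System: human OTR in CHO cells; Also added: sub-maximal oxytocin, roughly EC15; Timing: compound 6 min at room temperature before oxytocin, 100 s read; Technique: Fluo-8 intracellular calcium fluorescence, ex 470-495, em 515-575 nm; Controls: oxytocin EC15 low and EC100 high; Replication: singlicate.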
TRPN1 counter: zebrafish TRPN1 channel agonists, counter-screen for TRPML3 agonist project, cell-based, HEK293 TRPN1-YFP, Fluo-8 calcium; Fluo-8 calcium fluorescence; scaled: carbachol wells 100%, DMSO wells 0%; AID 1525, 2009; shares compounds with TRPML3 ag; activation, % at 3 µM; 310 compounds, 10% hits;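 active = mean activation over replicates above a set limit taken from the earlier TRPN1 channel primary screen, cut at about 19% in these data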
TRPML3 confirm: human TRPML3 channel agonists, confirmation, cell-based, HEK293 TRPML3-YFP, Fluo-8 calcium, triplicate | Fluo-8 calcium fluorescence; 100% set by carbachol, 0% by DMSO | AID 1526, 2009 | shares compounds with TRPML3 ag | 310 compounds, 80% hits | activation, % at 3 µM;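 active = activation above a set limit derived from the earlier primary screen, cut at about 12% in these data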
A number is an active result; . = inactive; / = no result given. Rows were chosen to be rich in hits. Some 0.55% of all compounds tested hit in one or more screens of this group.

SMILES	TRPN1 ag	V1R ag counter	OXTR ag	TRPML3 ag	OXTR potentiate	TRPN1 counter	TRPML3 confirm
Cc1cccc(C(=O)NCCC(=O)Nc2ccc(F)c([N+](=O)[O-])c2)c1	/	.	.	/	.	/	/
O=C(NC(=S)NNC(=O)c1cccs1)c1ccc(Br)o1	.	.	.	11.9	.	.	21.6
O=C(CN1C(=O)NC(c2ccccc2)(c2ccccc2)C1=O)NCc1cccs1	/	.	.	/	.	/	/
CCOc1ccc(-n2cnnn2)cc1S(=O)(=O)Nc1c(C)cccc1C	.	.	.	17.8	.	.	.
COc1nccnc1NS(=O)(=O)c1ccc(N=Cc2c(C)[nH]n(-c3ccc(Cl)cc3)c2=O)cc1	.	.	.	.	.	/	/
COc1ccc(S(=O)(=O)N2CCCCC2)cc1C(C)C	.	.	.	74.2	.	.	138.3
Cc1ccc(S(=O)(=O)N(C)C)cc1NC(=O)CN1C(=O)NC2(CCCCCCC2)C1=O	/	.	.	/	.	/	/
COC(=O)C1(C(C[N+](=O)[O-])c2ccco2)C(=O)NCC1c1ccccc1 (configuration not stated)	.	.	.	16.7	.	.	22.9
Cc1cccc(C=Nc2ccc3c4c(cccc24)CC3)c1O	.	25	.	.	.	/	/
CCN1C(=O)c2cccc3c(Cl)ccc(c23)C1=O	.	.	.	.	.	/	/
CC(C)(C)N(NC(=O)c1ccccc1)C(=O)c1ccc(C(=O)N(NC(=O)c2ccccc2)C(C)(C)C)cc1	.	.	.	.	.	/	/
COc1ccc2cc(C(=O)N/N=C/c3sc4ccccc4c3O)ccc2c1	.	34.8	36.4	.	.	/	/
CC(C)c1ccc(S(=O)(=O)N2CCCCC2)cc1	.	.	.	15	.	.	15
COc1ccccc1Oc1ccc2c(c1)C(=O)N(CC(=O)O)C2=O	/	.	.	/	.	/	/
CCOc1ccccc1N(CC(=O)NC1CCCCC1)C(=O)c1nsc(Cl)c1Cl	.	.	.	43	.	.	36
CC(NC(=S)Nc1cccc(C(F)(F)F)c1)C(C)(C)C (configuration not stated)	.	.	.	12.0	.	.	.
O=C(N/N=C/c1ccccc1)c1ccc(N2CCCC2=O)cc1	/	.	.	/	.	/	/
COc1ccc2c(c1)C(C)CC(C)(C)N2C(=O)CSc1nc2ccccc2s1 (configuration not stated)	.	.	.	18	.	.	33
CCOC(=O)C(C)NC(=O)CCc1nnc2ccc(N3CCC(C)CC3)nn12 (configuration not stated)	/	.	.	/	.	/	/
CCN1C(=O)/C(=C/c2ccc(N3CCCC3)cc2)NC1=S	42	91	110	.	.	/	/
O=c1c(Cl)c(Cl)cnn1Cc1nnc(-c2ccccc2Br)o1	.	/	/	18.4	/	.	36.9
CCOC(=O)CSc1nc2c(sc(=S)n2-c2ccccc2OC)c(=O)n1Cc1ccco1	.	.	.	40	.	.	59
Cc1cc(C(=O)NNC(=O)c2sccc2C)c(C)o1	/	.	.	/	.	/	/
O=C(C1CCN(S(=O)(=O)N2CCOCC2)CC1)N1CCOCC1	.	.	.	16.1	.	.	.
O=C(NCCc1ccccc1)C1CCCN(c2cnccn2)C1 (configuration not stated)	/	.	.	/	.	/	/
SMILES	TRPN1 ag	V1R ag counter	OXTR ag	TRPML3 ag	OXTR potentiate	TRPN1 counter	TRPML3 confirm
CCC(Oc1cc(Cl)ccc1Cl)C(=O)NNC(=O)CCC(=O)O (configuration not stated)	.	.	.	.	.	/	/
COc1ccccc1N(C)S(=O)(=O)c1ccc(Cl)c(C(=O)OCc2c(C)noc2C)c1	.	.	.	40.7	.	.	39.2
COc1ccc(S(=O)(=O)N2CCCCCC2)cc1Br	.	/	/	105.8	/	.	70.5
O=S(=O)(c1ccccc1)C1(S(=O)(=O)c2ccccc2)CCCC1	.	.	.	18.0	.	.	28.9
O=[N+]([O-])c1ccc(C2CCCC/C2=N/OCc2ccccc2F)c([N+](=O)[O-])c1 (configuration not stated)	.	.	.	.	.	/	/
Cc1cc(Cn2nc(C(=O)NCc3cccc(Br)c3)cc2-c2ccccc2)on1	/	.	.	/	.	/	/
CCOc1cc(/C=C2\SC(=S)N(Nc3ccccc3)C2=O)ccc1O	22.1	26.6	47.2	15.8	.	/	/
C/C(=N\Nc1ncnc2sc(C)c(C)c12)c1ccccn1	/	134	124	/	.	/	/
COc1cc(C(=O)NC(=S)NNC(=O)c2cnccn2)cc(OC)c1OC	.	.	.	.	.	/	/
CCc1nnc(NC(=O)COc2ccc(N(C)S(=O)(=O)c3ccc(C)cc3)cc2)s1	.	/	/	23	/	.	63
CC(=O)Nc1ccc(S(=O)(=O)NCC(=O)OCC(=O)N2CCCCCC2)cc1	/	.	.	/	.	/	/
O=C(O)c1csc(N/N=C/c2ccc(Br)cc2)n1	.	/	/	31.9	/	.	42.0
Cc1cc2nc(/C(C#N)=C\c3ccc(-c4ccccc4C(=O)O)o3)[nH]c2cc1C	/	.	.	/	.	/	/
COc1ccc(S(=O)(=O)N2CCC(C)CC2)cc1Br	.	.	.	66.2	.	.	105.7
Cc1cc(N2CCOCC2)nc(N)n1	.	.	.	11.8	.	.	.
CCOC(=O)c1sc(NC(=O)CSc2n[nH]c(-c3ccncc3)n2)c(C#N)c1C	.	.	.	.	.	/	/
Cc1ccc(Oc2ccc(Cl)cc2N)cc1	.	.	.	16.4	.	.	.
Cc1cc(Br)ccc1NC(=O)CSCc1c(C)noc1C	/	.	.	/	.	/	/
N#CCCN(NC1=NS(=O)(=O)c2ccccc21)C(=O)c1ccccc1Br	/	.	.	/	.	/	/
CN(C)S(=O)(=O)N1CCN(c2ccccc2Cl)CC1	.	.	.	.	.	/	/

Assay outcomes as filed in PubChem.
